pKi: −log10 of the molar value. “Also recorded” adds a separate entry of the source. Read-outs that look alike come from different tables or passages of the source.
Tests used:
hCA I = hCA I (Homo sapiens, UniProt P00915); experiment: stopped-flow CO2 hydration assay, hCA I; format: biochemical
Procedure, shortened: (§1)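 Recombinant in-house enzyme, preincubated 15 min at room temperature with inhibitor. Inhibitor stock was 0.1 mM in water, diluted down to 0.01 nM. CO₂ (1.7–17 mM) hydration was followed by stopped-flow with 0.2 mM phenol red at 557 nm, in 20 mM HEPES pH 7.5 with 20 mM Na₂SO₄, over 10–100 s. Initial rates came from six traces and were corrected for the uncatalysed rate. Ki was obtained by non-linear least squares, mean of ≥3 measurements.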

hCA II [1] = molecular target: T1, hCA II (Homo sapiens, UniProt P00918); experiment: stopped-flow CO2 hydration assay, hCA II; format: biochemical
Procedure, shortened: as §1

hCA VI = hCA VI (Homo sapiens, UniProt P23280); experiment: stopped-flow CO2 hydration assay, hCA VI; format: biochemical
hCA IX = hCA IX (Homo sapiens, UniProt Q16790); experiment: stopped-flow CO2 hydration assay, hCA IX; format: biochemical; conditions: for SI I/IX: ratio of KI hCA I to KI hCA IX; for SI II/IX: ratio of KI hCA II to KI hCA IX
hCA XII = hCA XII (Homo sapiens, UniProt O43570); experiment: stopped-flow CO2 hydration assay, hCA XII; format: biochemical; conditions: for SI I/XII: ratio of KI hCA I to KI hCA XII
hCA II [2] = molecular target: T1, hCA II; conditions: read-out: KI hCA II; stopped-flow hydration assay; values marked *; cited from earlier work
[3] = test system: non-small cell lung carcinoma A549; experiment: cell proliferation, CCK-8 assay, A549; format: cell-based; conditions: A549 cells, 72 hours, hypoxic conditions
[4] = test system: pancreatic epithelioid carcinoma PANC-1; experiment: cell proliferation, CCK-8 assay, PANC-1; format: cell-based; conditions: PANC-1 cells, 72 hours, hypoxic conditions
MDA-MB-231 cells = experiment: cell proliferation assay, cell counting by flow cytometry; format: cell-based, human; conditions: MDA-MB-231, 72 hours, hypoxic conditions
Procedure, shortened: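 MDA-MB-231 cells were grown in DMEM with 10% FBS, 1% penicillin/streptomycin and 1% glutamine, kept at low passage, and held under hypoxia (1% O₂, 5% CO₂). Cells were seeded at 10.000 per well and treated in 1% FBS with increasing compound concentrations for 72 h at 37 °C. They were then detached with trypsin/2 mM EDTA and counted by flow cytometry. Counts are given as % of untreated control (mean ± SEM) with IC₅₀.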

Sequence of hCA XII (O43570 25-354): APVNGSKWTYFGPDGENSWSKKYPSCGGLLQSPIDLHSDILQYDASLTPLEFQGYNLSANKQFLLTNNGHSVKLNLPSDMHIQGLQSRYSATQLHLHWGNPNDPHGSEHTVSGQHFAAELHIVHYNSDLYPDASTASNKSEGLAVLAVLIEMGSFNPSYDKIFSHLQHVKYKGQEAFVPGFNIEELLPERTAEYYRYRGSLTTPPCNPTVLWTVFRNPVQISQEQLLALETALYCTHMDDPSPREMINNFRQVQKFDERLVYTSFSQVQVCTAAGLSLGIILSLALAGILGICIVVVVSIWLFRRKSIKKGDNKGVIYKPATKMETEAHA
Sequence of hCA I (P00915 whole entry): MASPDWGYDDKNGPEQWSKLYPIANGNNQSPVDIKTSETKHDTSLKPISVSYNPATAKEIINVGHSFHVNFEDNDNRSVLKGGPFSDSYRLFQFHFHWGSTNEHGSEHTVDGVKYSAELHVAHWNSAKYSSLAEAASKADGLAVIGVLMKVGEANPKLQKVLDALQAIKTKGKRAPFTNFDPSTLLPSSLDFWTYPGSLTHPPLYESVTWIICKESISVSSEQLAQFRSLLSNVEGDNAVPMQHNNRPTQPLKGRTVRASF
Sequence of hCA VI (P23280 18-308): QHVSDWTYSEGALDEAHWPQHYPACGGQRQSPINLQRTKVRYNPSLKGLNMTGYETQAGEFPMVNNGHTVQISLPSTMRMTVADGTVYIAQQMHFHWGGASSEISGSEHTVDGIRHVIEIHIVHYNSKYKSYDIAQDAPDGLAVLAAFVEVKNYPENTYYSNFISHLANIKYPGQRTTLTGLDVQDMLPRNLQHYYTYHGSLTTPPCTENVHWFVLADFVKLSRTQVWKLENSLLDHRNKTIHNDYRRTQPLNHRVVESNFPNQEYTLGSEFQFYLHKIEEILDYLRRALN

pKi (hCA I) | pKi (hCA II [1]) | pKi (hCA VI) | pKi (hCA IX) | SI I/IX (hCA IX) | SI II/IX (hCA IX) | SI I/XII (hCA XII) | pKi (hCA XII; KI hCA XII, stopped-flow hydration assay) | SI II/XII (hCA XII; ratio of KI hCA II to KI hCA XII) | Structure (SMILES) | pKi (hCA II [2]) | antiproliferative effect [3] | antiproliferative effect [4] | anti-proliferative effect (MDA-MB-231 cells)
6.60 | 7.92 | 6.30 | 7.59 | 9.73 | 0.47 | 43.86 | – | – | Cc1cn([C@H]2C[C@H](N=[N+]=[N-])[C@@H](CO)O2)c(=O)[nH]c1=O [AZT, azidothymidine, reference compound] | 6.16 | – | – | –
– | – | 6.34 | – | – | – | – | – | – | C#Cc1cccc(Nc2ncnc3cc(OCCOC)c(OCCOC)cc23)c1 [ERL, erlotinib] | 5.40 | displayed an antiproliferative effect | displayed an antiproliferative effect | mild reduction of cell proliferation; also recorded: low efficacy
– | – | – | – | – | – | – | – | – | NS(=O)(=O)c1ccc(NC(=O)Nc2ccc(F)cc2)cc1 [SLC-0111] | – | ineffective | ineffective | –
6.02 | 4.49 | – | 5.73 | 0.51 | 17.4 | 10.0 | 7.02 | 344 | COCCOc1cc2ncnc(Nc3cccc(-c4cn(CCOCCOCCOCCOCCOCCNC(=S)NCCc5ccc(S(N)(=O)=O)cc5)nn4)c3)c2cc1OCCOC [compound 14d, 4-(22-(4-(3-((6,7-Bis(2-methoxyethoxy)quinazolin-4-yl)amino)phenyl)-1H-1,2,3-triazol-1-yl)-4-thioxo-8,11,14,17,20-pentaoxa-3,5-diazadocosyl)benzenesulfonamide] | – | – | – | –
